Here are results for 25 compounds from ChEMBL document CHEMBL1938287, “Design and synthesis of inhaled p38 inhibitors for the treatment of chronic obstructive pulmonary disease” (J Med Chem, 2011).

Values after ≈ are worked out from the molar mass of the structure shown.

Series [1] in a line: Metabolic stability in human liver microsomes. The class given is ADME, Microsome. The note with it: read-out: Stability. (In general: Liver microsomes are vesicles of endoplasmic reticulum, rich in cytochrome P450 enzymes.)
Series [2] can be described thus: Metabolic stability in human liver microsomes assessed as phase II glucuronidation in the presence of uridine diphosphate glucuronic acid and absence of NADPH. It counts as ADME, Microsome. The following applies: read-out: Stability. In outline: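 Human liver microsomes incubated with the cofactor UDPGA and without NADPH, to assess phase II glucuronidation.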

Series [3] is filed under the species Rattus norvegicus. Briefly: Unbound clearance in rat. The note with it: in vivo. It counts as ADME, organism-based.
The nature of series [4]: Clearance in rat at 1 mg/kg, iv. The class given is ADME, organism-based. More on the design: dose 1 mg/kg, route intravenous. The following applies: in vivo. In short, it runs like this:
(§1)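 Intravenous pharmacokinetics in rats from a 1 mg/kg dose; blood sampled.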

The nature of series [5]: Volume of distribution at steady state in rat at 1 mg/kg, iv. It counts as ADME, organism-based. More on the design: dose 1 mg/kg, route intravenous. The note with it: in vivo, read-out: Vdss.
Series [6] in a line: Half life in rat at 1 mg/kg, iv. The class given is ADME, organism-based. Set-up: dose 1 mg/kg, route intravenous. The following applies: in vivo. In outline:
as §1

A short description of series [7]: Oral bioavailability in rat at 3 mg/kg. The following applies: in vivo. It counts as ADME, organism-based. In outline:
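Oral pharmacokinetics in rats from a 3 mg/kg dose.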

Series [8] in a line: Intrinsic clearance in rat liver microsomes. The class given is ADME, Microsome. The following applies: read-out: CLH.
Series [9] can be described thus: Dissociation constant, pKa of the compound. It counts as physicochemical.
A short description of series [10]: Lipophilicity, log D of the compound. The class given is physicochemical. The note with it: octanol/water.
Series [11] in a line: Aqueous solubility of the compound. It counts as physicochemical.
For series [12], the system named is Liver microsomes. Briefly: Drug metabolism in rat liver microsomes. The class given is ADME, Microsome.
Series [13] has as its system Liver microsomes. The series is described as follows: Drug metabolism in human liver microsomes. It counts as ADME, Microsome.
Series [14] in a line: Drug metabolism in dog liver microsomes. It counts as ADME, Canis lupus familiaris, Microsome.
Series [15] is described as follows: Oral bioavailability in rat at 0.5 mg/kg. It counts as ADME, organism-based. The note with it: in vivo. In outline: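 Oral pharmacokinetics in rats from a 0.5 mg/kg dose; blood sampled.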
Series [16] can be described thus: Clearance in dog at 0.5 mg/kg, iv. It counts as ADME, organism-based, Canis lupus familiaris. More on the design: dose 0.5 mg/kg, route intravenous. The following applies: in vivo. In short, it runs like this:
(§2)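 Intravenous pharmacokinetics in dogs from a 0.5 mg/kg dose; blood sampled.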

Series [17] can be described thus: Volume of distribution at steady state in dog at 0.5 mg/kg, iv. It counts as ADME, organism-based, Canis lupus familiaris. More on the design: dose 0.5 mg/kg, route intravenous. The following applies: in vivo, read-out: Vdss.
The nature of series [18]: Half life in dog at 0.5 mg/kg, iv. The class given is ADME, organism-based, Canis lupus familiaris. Set-up: dose 0.5 mg/kg, route intravenous. The following applies: in vivo. In outline:
as §2

Series [19] is filed under the species Canis familiaris. The series is described as follows: Unbound clearance in dog. The class given is ADME, organism-based, Canis lupus familiaris. The following applies: in vivo.
Series [20] is described as follows: Solubility in simulated lung fluid. It counts as physicochemical.

Turning to `CC(C)(C)c1cc(NC(=O)NCc2ccccc2Sc2ccc3nnc(-c4ccccc4OCCO)n3c2)n(-c2ccc(Cl)c(O)c2)n1`, the microsomal CLint in [1] is 232 µL/min/mg; in [2], 70 µL/min/mg.
On to `CC(C)c1nnc2ccc(Sc3ccccc3CNC(=O)Nc3cc(C(C)(C)C)nn3-c3ccc(O)cc3)cn12`, for which, in series [1], the microsomal CLint stood at 196 µL/min/mg.
In general, clearance refers to the volume of plasma or blood freed of the substance per unit of time. High values mean efficient removal, low ones inefficient removal. In general, half-life refers to the time in which the quantity being followed falls by half. High values mean slow decline, low ones rapid decline. As usually defined, the bioavailability is the share of a dose that reaches the circulation, judged against a reference dose that is usually intravenous. A low value points to little systemic uptake. Regarding `CSC(C)(C)c1cc(NC(=O)NCc2ccccc2Sc2ccc3nnc(C(C)C)n3c2)n(-c2cccc(O)c2)n1`, the CL free in series [3] is greater than 9600 mL/min/kg. Besides, the microsomal CLint in series [1] is greater than 440 µL/min/mg; in [2] it was 2 µL/min/mg; in series [8] it was 200 µL/min/mg. This compound had a clearance in [4] of 77 mL/min/kg. In addition, the Vd in series [5] is 0.9 L/kg. For the same compound, the half-life in [6] was 1 h. The compound also showed a bioavailability in [7] of less than 5%.
Turning to `CSc1ccccc1-c1nnc2ccc(Sc3ccccc3CNC(=O)Nc3cc(C(C)(C)C)nn3-c3cccc(O)c3)cn12`, the microsomal CLint in series [1] was 304 µL/min/mg; in series [2] it was 11 µL/min/mg.
Taken in the same sequence, the figures for `Cc1cccc(-n2nc(C(C)(C)C)cc2NC(=O)NCc2ccccc2Sc2ccc3nnc(-c4cccc(Cl)c4O)n3c2)c1` were 126 µL/min/mg and 41 µL/min/mg.
With `CC(C)c1nnc2ccc(Sc3ccccc3CNC(=O)Nc3cc(C(C)(C)C)nn3-c3ccc(O)c(Cl)c3)cn12`, the microsomal CLint in series [1] was greater than 287 µL/min/mg; in series [2], 155 µL/min/mg.
Consider `CC(C)(C)c1cc(NC(=O)NCc2ccccc2Sc2ccc3nnc(-c4ccccc4OCCO)n3c2)n(-c2cccc(O)c2)n1`, for which the microsomal CLint in [1] is greater than 320 µL/min/mg.
Take `CC(C)(C)c1cc(NC(=O)NCc2ccccc2Sc2ccc3nnc(-c4ccccc4OCCO)n3c2)n(-c2ccc(O)c(Cl)c2)n1`: the figures for the microsomal CLint in series [1] and in [2] were 202 µL/min/mg and 130 µL/min/mg, respectively.
As for `CC(C)c1nnc2ccc(Sc3ccccc3CNC(=O)Nc3cc(C(C)(C)C)nn3-c3ccccc3)cn12`, in series [1], the microsomal CLint is greater than 320 µL/min/mg.
On the same count and under the same terms, to `CC(C)(C)c1cc(NC(=O)NCc2ccccc2Sc2ccc3nnc(-c4ccccc4OCCO)n3c2)n(-c2ccc(O)c(F)c2)n1` belongs greater than 440 µL/min/mg; to `Cc1ccc(-n2nc(C(C)(C)C)cc2NC(=O)NCc2ccccc2Sc2ccc3nnc(-c4ccccc4O)n3c2)cc1`, 279 µL/min/mg.
Regarding `CSCC(C)(C)c1cc(NC(=O)NCc2ccccc2Sc2ccc3nnc(-c4ccccc4O)n3c2)n(-c2ccccc2)n1`, the microsomal CLint is greater than 440 µL/min/mg in series [1] and 27 µL/min/mg in series [2].
In the case of `CSCC(C)(C)c1cc(NC(=O)NCc2ccccc2Sc2ccc3nnc(-c4ccccc4SCCO)n3c2)n(-c2ccc(O)c(Cl)c2)n1`, the microsomal CLint in series [2] was 264 µL/min/mg.
Turning to `CC(C)(C)c1cc(NC(=O)NCc2ccccc2Sc2ccc3nnc(-c4ccccc4SCCO)n3c2)n(-c2cccc(O)c2)n1`, the microsomal CLint was greater than 440 µL/min/mg in series [1] and 4 µL/min/mg in [2].
Turning to `CC(C)c1nnc2ccc(Sc3ccccc3CNC(=O)Nc3cc(C(C)(C)C)nn3-c3cccc(O)c3)cn12`, the microsomal CLint in series [1] was 385 µL/min/mg.
As to `CSCC(C)(C)c1cc(NC(=O)NCc2ccccc2Sc2ccc3nnc(-c4ccccc4OCCO)n3c2)n(-c2ccc(O)c(Cl)c2)n1`, the microsomal CLint in series [1] is greater than 440 µL/min/mg; in [2] it was 310 µL/min/mg.
Taken in the same sequence, the figures for `CC(C)c1nnc2ccc(Sc3ccccc3CNC(=O)Nc3cc(C(C)(C)C)nn3-c3ccc(Cl)c(O)c3)cn12` were 303 µL/min/mg and 66 µL/min/mg.
For orientation: pKa means the pH at which an ionisable group is half protonated. One may read the logD as lipophilicity at a set pH, counting ionised and neutral species. A higher logD goes with higher lipophilicity. The solubility is the concentration that dissolves in the medium under given conditions. The low end stands for a poorly soluble substance, the high end for a readily soluble substance. In the case of `CC(C)(C)c1cc(NC(=O)NCc2ccccc2Sc2ccc3nnc(-c4ccccc4SCCO)n3c2)n(-c2ccc(O)c(Cl)c2)n1` [PF-03715455], the CL free was 33000 mL/min/kg in series [3] and 15000 mL/min/kg in [19]. Besides, the pKa in [9] was found to be 7.45. In series [10], this compound came in with a logD greater than 4.1. The compound also registered a solubility in series [11] of less than 100 µg/mL. Moreover, the Drug metabolism result in series [12], in series [13] and in series [14] was “Active” each time. The bioavailability in series [15] is less than 5%. The clearance in [16] was 13.1 mL/min/kg; in [4] it was 33.8 mL/min/kg. The Vd in series [17] is 0.06 L/kg; in [5], 0.19 L/kg. The figures for the half-life in series [18] and in [6] were 0.5 h and 1 h, respectively. For the same compound, the figures for the microsomal CLint in series [1] and in series [2] were greater than 347 µL/min/mg and 205 µL/min/mg, respectively.
As to `CSCC(C)(C)c1cc(NC(=O)NCc2ccccc2Sc2ccc3nnc(-c4cc(O)ccc4Cl)n3c2)n(-c2cccc(OCCO)c2)n1`, the microsomal CLint in series [1] is greater than 216 µL/min/mg; in [2] it was 47 µL/min/mg.
Consider `Cc1ccc(-n2nc(C(C)(C)C)cc2NC(=O)NCc2ccccc2Sc2ccc3nnc(-c4cc(O)ccc4Cl)n3c2)cc1`, for which the results for the microsomal CLint in series [1] and in series [2] were greater than 440 µL/min/mg and 43 µL/min/mg, respectively.
As to `CC(C)(C)c1cc(NC(=O)NCc2ccccc2Sc2ccc3nnc(-c4ccccc4O)n3c2)n(-c2cccc(OCCO)c2)n1`, in series [20], the concentration in solution (solubility) came to 1 µg/mL (≈ 1.54 µM). Moreover, the microsomal CLint in series [1] was greater than 287 µL/min/mg; in series [2], 8 µL/min/mg.
Take `CC(C)(C)c1cc(NC(=O)NCc2ccccc2Sc2ccc3nnc(-c4cc(O)ccc4Cl)n3c2)n(-c2cccc(OCCO)c2)n1`: the microsomal CLint is greater than 285 µL/min/mg in series [1] and 53 µL/min/mg in series [2].
In the case of `Cc1ccc(-n2nc(C(C)(C)C)cc2NC(=O)NCc2ccccc2Sc2ccc3nnc(-c4ccc(O)cc4Cl)n3c2)cc1`, in series [1], the microsomal CLint worked out at 132 µL/min/mg.
Regarding `C[C@@H]1C[C@H]2[C@@H]3C[C@H](F)C4=CC(=O)C=C[C@]4(C)[C@@]3(F)[C@@H](O)C[C@]2(C)[C@@]1(O)C(=O)SCF` [FLUTICASONE], the solubility in series [20] was 0.5 µg/mL (≈ 1.12 µM).
As to `CSC(C)(C)c1cc(NC(=O)NCc2ccccc2Sc2ccc3nnc(C(C)C)n3c2)n(-c2ccccc2)n1`, the microsomal CLint was greater than 320 µL/min/mg in series [1] and 1.7 µL/min/mg in [2].
